Results on one compound are retold here after ChEMBL document CHEMBL4680091, “Discovery of Novel Spiro[3H-indole-3,2'-pyrrolidin]-2(1H)-one Compounds as Chemically Stable and Orally Active Inhibitors of the MDM2-p53 Interaction” (J Med Chem, 2016).

Activity calls are given as the source filed them. The rule behind the calls is not given here.

Data set [1] relates to SJSA-1. The experiment in a line: Antitumor activity against human SJSA-1 cells xenografted in BomTac:NMRI-Foxn1^nu mouse assessed as induction of tumor regression at 25 mg/kg, po dosed daily for 13 days. In kind it is functional, organism-based. As to conditions: time 13.0 day. Put shortly:
(§1)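 NMRI nude mice bearing established subcutaneous SJSA-1 osteosarcoma tumors received oral treatment, with a vehicle control group. There were 8 animals per group. Median tumor volume and median body weight change (% of initial) were tracked.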
A general note: Xenograft models place foreign cells or tissue in a host animal.

Data set [2] has as its system SJSA-1. The experiment in a line: Antitumor activity against human SJSA-1 cells xenografted in BomTac:NMRI-Foxn1^nu mouse assessed as induction of tumor regression at 100 mg/kg, po administered as single dose and measured up to 13 days. In kind it is functional, organism-based. The settings on record: time day <=13. In outline: as §1
Data set [3] concerns the target E3 ubiquitin-protein ligase Mdm2 (Mus musculus) (UniProt P23804). The experiment in a line: In-vivo inhibition of MDM2 in BomTac:NMRI-Foxn1^nu mouse xenografted with human SJSA-1 cells assessed as induction of CDKN1a mRNA expression at 100 mg/kg, po administered as single dose and measured after 6 to 24 hrs by q-RT-PCR analysis. The settings on record: time 6-24 hrs, TDE = time-dependent effect. The class given is functional, organism-based. In outline: (§2)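 Established subcutaneous SJSA-1 xenografts in NMRI nude mice were dosed once orally at 100 mg/kg, or with vehicle. Tumors were harvested 6 h and 24 h after dosing. TP53 target-gene mRNA was quantified by q-RT-PCR.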

For data set [4] the target is unchanged. The experiment in a line: In-vivo inhibition of MDM2 in BomTac:NMRI-Foxn1^nu mouse xenografted with human SJSA-1 cells assessed as induction of MDM2 mRNA expression at 100 mg/kg, po administered as single dose and measured after 6 to 24 hrs by q-RT-PCR analysis. In kind it is functional, organism-based. As to conditions: time 6-24 hrs, TDE = time-dependent effect. Put shortly: as §2

Data set [5] has the same target. The experiment in a line: In-vivo inhibition of MDM2 in BomTac:NMRI-Foxn1^nu mouse xenografted with human SJSA-1 cells assessed as induction of BBC3 mRNA expression at 100 mg/kg, po administered as single dose and measured after 6 to 24 hrs by q-RT-PCR analysis. In kind it is functional, organism-based. The settings on record: time 6-24 hrs, TDE = time-dependent effect. Put shortly:
as §2

Data set [6] shares this target. The experiment in a line: In-vivo inhibition of MDM2 in BomTac:NMRI-Foxn1^nu mouse xenografted with human SJSA-1 cells assessed as induction of TP53 protein accumulation at 100 mg/kg, po administered as single dose and measured after 6 to 24 hrs by mesoscale assay. The class given is functional, organism-based. As to conditions: time 6-24 hrs. In outline: (§3)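 In NMRI nude mice with established subcutaneous SJSA-1 tumors, a single oral 100 mg/kg dose was compared with vehicle. Tumors collected at 6 h and 24 h post-dose were analysed for protein biomarkers by Meso-Scale assay.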

For data set [7] the target is unchanged. The experiment in a line: In-vivo inhibition of MDM2 in BomTac:NMRI-Foxn1^nu mouse xenografted with human SJSA-1 cells assessed as induction of MDM2 protein accumulation at 100 mg/kg, po administered as single dose and measured after 6 to 24 hrs by mesoscale assay. As to conditions: time 6-24 hrs. In kind it is functional, organism-based. In outline:
as §3

For data set [8] the target is unchanged. The experiment in a line: In-vivo inhibition of MDM2 in BomTac:NMRI-Foxn1^nu mouse xenografted with human SJSA-1 cells assessed as induction of cleaved caspse-3 protein accumulation at 100 mg/kg, po administered as single dose and measured after 6 to 24 hrs by mesoscale assay. In kind it is functional, organism-based. As to conditions: time 6-24 hrs. Put shortly: as §3

For data set [9] the target is unchanged. The experiment in a line: In-vivo inhibition of MDM2 in BomTac:NMRI-Foxn1^nu mouse xenografted with human SJSA-1 cells assessed as induction of CDKN1a protein accumulation at 100 mg/kg, po administered as single dose and measured after 6 to 24 hrs by immunohistochemical analysis. In kind it is functional, organism-based. The settings on record: time 6-24 hrs. Put shortly: (§4)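 SJSA-1 tumor-bearing NMRI nude mice received one oral dose of 100 mg/kg. Tumors were harvested at 6 h and 24 h. Sections were stained by immunohistochemistry for CDKN1a, TP53 and cleaved CASPASE3.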

The target is the same in data set [10]. The experiment in a line: In-vivo inhibition of MDM2 in BomTac:NMRI-Foxn1^nu mouse xenografted with human SJSA-1 cells assessed as induction of TP53 protein accumulation at 100 mg/kg, po administered as single dose and measured after 6 to 24 hrs by immunohistochemical analysis. The settings on record: time 6-24 hrs. In kind it is functional, organism-based. In outline: as §4

For data set [11] the target is unchanged. The experiment in a line: In-vivo inhibition of MDM2 in BomTac:NMRI-Foxn1^nu mouse xenografted with human SJSA-1 cells assessed as induction of cleaved CASPASE3 protein accumulation at 100 mg/kg, po administered as single dose and measured after 6 to 24 hrs by immunohistochemical analysis. The class given is functional, organism-based. As to conditions: time 6-24 hrs. Put shortly: as §4

Data set [12] deals with SJSA-1. The experiment in a line: Antiproliferative activity against human SJSA-1 cells expression wild type p53 incubated for 3 days by Alamar Blue dye based assay. The class given is functional, cell-based. The settings on record: SJSA-1, 72 h. For orientation: Alamar Blue is a resazurin reagent that responds to reducing activity.
Data set [13] relates to SK-OV-3. The experiment in a line: Antiproliferative activity against human SK-OV-3 cells expression p53 mutant incubated for 3 days by Alamar Blue dye based assay. As to conditions: SK-OV-3, 72 h. In kind it is functional, cell-based. In outline: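 p53-mutant SK-OV-3 cells were used in a growth/proliferation assay, with compounds tested up to 25 μM.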
Data set [14] in a line: AUC (0 to 24 hrs) in NMRI mouse at 50 mg/kg, po. The class given is ADME, organism-based. Details: time < 24 hr, route oral, dose 50 mg/kg. The settings on record: in vivo. In outline:
(§5)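 Non-tumor-bearing female NMRI nude mice were given a single dose by one of two routes. The iv arm received 5 mg/kg as a bolus in 25% HP-B-CD. The po arm received 50 mg/kg in 0.5% Natrosol (pH 7-8, NaOH titrated). Both used 10 ml/kg. Plasma levels were measured by LC/MS/MS, n=3 per dose group. Parameters came from non-compartmental analysis, with AUC0-24h by linear trapezoidal interpolation.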

Data set [15] can be described thus: Cmax in NMRI mouse at 50 mg/kg, po. On the set-up: route oral, dose 50 mg/kg. The class given is ADME, organism-based. As to conditions: in vivo. Put shortly:
as §5

The nature of data set [16]: Clearance in NMRI mouse at 5 mg/kg, iv. The settings on record: in vivo. In kind it is ADME, organism-based. Put shortly:
as §5

The nature of data set [17]: Volume of distribution at steady state in NMRI mouse at 5 mg/kg, iv. The class given is ADME, organism-based. The settings on record: in vivo, read-out: Vdss. In outline: as §5

E3 ubiquitin-protein ligase Mdm2 (Mus musculus), sequence (P23804 whole entry): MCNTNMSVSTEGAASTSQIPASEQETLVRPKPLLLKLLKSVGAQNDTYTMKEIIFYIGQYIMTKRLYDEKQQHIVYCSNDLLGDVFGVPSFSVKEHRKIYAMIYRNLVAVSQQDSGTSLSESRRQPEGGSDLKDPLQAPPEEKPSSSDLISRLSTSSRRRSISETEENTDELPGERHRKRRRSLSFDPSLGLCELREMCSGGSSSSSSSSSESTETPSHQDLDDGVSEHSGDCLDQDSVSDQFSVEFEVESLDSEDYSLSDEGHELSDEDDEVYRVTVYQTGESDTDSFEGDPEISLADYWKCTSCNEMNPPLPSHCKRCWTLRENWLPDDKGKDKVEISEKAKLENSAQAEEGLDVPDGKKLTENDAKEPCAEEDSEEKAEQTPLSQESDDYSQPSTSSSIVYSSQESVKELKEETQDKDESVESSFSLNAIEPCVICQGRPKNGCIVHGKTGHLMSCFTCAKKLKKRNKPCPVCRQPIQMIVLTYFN

What is called IC50 is the point on the concentration scale where inhibition reaches its midpoint. Low values mean greater potency, high ones weaker potency. What is called AUC(0-t) is the area under the concentration-time curve up to a stated or last time point. The low end stands for low exposure, the high end for high exposure. Usually Cmax stands for the maximum level reached in the sampled fluid or tissue. In general, clearance refers to the rate of elimination divided by the concentration. Read a low clearance as a low capacity for elimination. On to `O=C(O)c1ccc([C@H]2C[C@H]3[C@@H](N2)[C@H](c2cccc(Cl)c2F)[C@]2(C(=O)Nc4cc(Cl)ccc42)N3CC2CC2)cc1`, for which the result in data set [1] and in data set [2] was Active. In addition, the inhibition entry in [3], in data set [4] and in data set [5] was “Tde” in each case. Further, the inhibition result in data set [6], in data set [7], in [8], in data set [9], in data set [10] and in [11] was “Active” each time. Also, the concentration for half-maximal inhibition (IC50) was 471 nM in data set [12] and more than 25000 nM in data set [13]. Further, the AUC(0-t) at 24 h in data set [14] was 264 µM·h. Moreover, in data set [15], the highest level (Cmax) was 21.3 µM. The compound further registered a clearance in data set [16] of 7.1 mL/min/kg. Also, the Vd in [17] is 2.1 L/kg.
